In ChEMBL document CHEMBL1149892, “Structure-antifungal activity relationship of His-Phe-Arg-Trp-Gly-Lys-Pro-Val-NH2 and analogues” (2008):

Key:
Type in all cases: functional
[1] = test system: Cryptococcus neoformans; experiment: Antifungal activity against Cryptococcus neoformans ATCC 32264 at 25 uM after 48 hrs relative to amphotericin B; details: ATCC 32264, 48 h
Method in brief: (§1)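 Microplate assay in RPMI-1640 with DMSO-dissolved peptide, final DMSO ≤2%. Inoculum is 1–5 × 10^3 CFU/mL from slants grown 24 h at 35 °C. Plates are held 48 h at 35 °C in a moist, dark chamber and read at OD405. Inhibition is taken against a DMSO-matched growth control after sterility-well subtraction; amphotericin B is set as 100%. Duplicate determinations.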

[2] = test system: Cryptococcus neoformans; experiment: Antifungal activity against Cryptococcus neoformans ATCC 32264 at 1.62 uM after 48 hrs relative to amphotericin B; details: ATCC 32264, 48 h; method in brief: as §1
[3] = test system: Cryptococcus neoformans; experiment: Antifungal activity against Cryptococcus neoformans ATCC 32264 at 100 uM after 48 hrs relative to amphotericin B; details: ATCC 32264, 48 h; method in brief: as §1
[4] = test system: Cryptococcus neoformans; experiment: Antifungal activity against Cryptococcus neoformans ATCC 32264 at 3.25 uM after 48 hrs relative to amphotericin B; details: ATCC 32264, 48 h; method in brief: as §1
[5] = test system: Cryptococcus neoformans; experiment: Antifungal activity against Cryptococcus neoformans ATCC 32264 at 6.25 uM after 48 hrs relative to amphotericin B; details: ATCC 32264, 48 h; method in brief: as §1
[6] = test system: Cryptococcus neoformans; experiment: Antifungal activity against Cryptococcus neoformans ATCC 32264 at 0.40 uM after 48 hrs relative to amphotericin B; details: ATCC 32264, 48 h; method in brief: as §1
[7] = test system: Candida albicans; experiment: Antifungal activity against Candida albicans 10231 at 100 uM after 24hrs relative to amphotericin B
Method in brief: (§2)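 Broth microdilution in RPMI-1640. Peptides come from DMSO stocks, final DMSO ≤2%, at final 200 and 100 μM. Inoculum is 1–5 × 10^3 CFU/mL from strains grown 24 h at 35 °C on Sabouraud-chloramphenicol agar. […] Growth control carries matched DMSO; amphotericin B defines 100% inhibition. Run in duplicate.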

[8] = test system: Cryptococcus neoformans; experiment: Antifungal activity against Cryptococcus neoformans ATCC 32264 at 0.81uM after 48 hrs relative to amphotericin B; details: ATCC 32264, 48 h; method in brief: as §1
[9] = test system: Cryptococcus neoformans; experiment: Antifungal activity against Cryptococcus neoformans ATCC 32264 at 12.5 uM after 48 hrs relative to amphotericin B; details: ATCC 32264, 48 h; method in brief: as §1
[10] = test system: Candida tropicalis; experiment: Antifungal activity against Candida tropicalis C 131 at 100 uM after 24 hrs relative to amphotericin B; method in brief: as §2
[11] = test system: Candida tropicalis; experiment: Antifungal activity against Candida tropicalis C 131 at 200 uM after 24 hrs relative to amphotericin B; method in brief: as §2
[12] = test system: Candida albicans; experiment: Antifungal activity against Candida albicans 10231 at 200 uM after 24 hrs relative to amphotericin B; method in brief: as §2
[13] = test system: Cryptococcus neoformans; experiment: Antifungal activity against Cryptococcus neoformans ATCC 32264 at 200 uM after 48 hrs relative to amphotericin B; details: ATCC 32264, 48 h; method in brief: as §1
[14] = test system: Cryptococcus neoformans; experiment: Antifungal activity against Cryptococcus neoformans ATCC 32264 at 50 uM after 48 hrs relative to amphotericin B; details: ATCC 32264, 48 h; method in brief: as §1

Substance | inhibition at 25 µM [1] [%] | inhibition at 1.62 µM [2] [%] | inhibition at 100 µM [3] [%] | inhibition at 3.25 µM [4] [%] | inhibition at 6.25 µM [5] [%] | inhibition at 0.4 µM [6] [%] | inhibition at 100 µM [7] [%] | inhibition at 0.81 µM [8] [%] | inhibition at 12.5 µM [9] [%] | inhibition at 100 µM [10] [%] | inhibition at 200 µM [11] [%] | inhibition at 200 µM [12] [%] | inhibition at 200 µM [13] [%] | inhibition at 50 µM [14] [%]
H-HFKWGKFV-NH2 | 0 | 0 | 38 | 0 | 0 | 0 | 0 | 0 | 0 | 0 | 22 | 72 | 97 | –
H-HFKWGKYV-NH2 | 49 | 33 | 50 | 36 | 31 | 26 | 0 | 31 | 40 | 0 | 0 | 15 | 83 | 50
H-HFRWGKFV-NH2 | 2 | 0 | 15 | 0 | 0 | 0 | 5 | 0 | 0 | 9 | 19 | 61 | 77 | 15
H-HFRWGKPV-NH2 | 0 | 0 | 9 | 0 | 0 | 0 | 0 | 0 | 0 | 0 | 0 | 0 | 24 | 0
H-HFRWGKYV-NH2 | 41 | 6 | 58 | 10 | 24 | 0 | 0 | 0 | 28 | 0 | 21 | 43 | 99 | 56
H-HFRWGRFV-NH2 | 26 | 11 | 72 | 12 | 18 | 7 | 1 | 10 | 26 | 1 | 64 | 80 | 94 | 67
H-HYKWGKFV-NH2 | 38 | 0 | 25 | 0 | 0 | 0 | 0 | 0 | 34 | 0 | 1 | 0 | 41 | 43
H-HYKWGKYV-NH2 | 22 | – | 42 | – | 10 | – | 0 | – | 19 | 0 | 3 | 0 | 63 | 39
H-HYKWGRFV-NH2 | – | 21 | 47 | 17 | 19 | 0 | 0 | 2 | – | 0 | 23 | 11 | 89 | –
H-HYRWGKFV-NH2 | 24 | 5 | 21 | 16 | 16 | 0 | 0 | 0 | 21 | 0 | 1 | 10 | 35 | 37
